Measured values from ChEMBL document CHEMBL3421623 (J Med Chem, 2015).

Assays:
Estrogen receptor beta = Estrogen receptor beta (Homo sapiens, UniProt Q92731); assay: Displacement of fluorescein-labeled ES2 from human recombinant ERbeta receptor after 2 hrs by fluorescence polarization assay
Summary of the method: (§1)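 Fluorescence polarization competition. Compound in methanol or DMSO mixed with ES2 screening buffer (100 mM potassium phosphate, 100 μg/mL BGG, 0.02% NaN₃). Preformed complex added to final 9 nM ES2 with 30 nM ER-α or 20 nM ER-β. Polarization expressed as % of vehicle control; EC50 from one-site competition fit.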

Cytochrome P450 1A2 = biological target: T1, Cytochrome P450 1A2 (Homo sapiens, UniProt P05177); assay: Inhibition of human recombinant CYP1A2 assessed as metabolism of 3-cyano-7-ethoxycoumarin after 30 mins by fluorescence assay; assay type: ADME
T1 sequence (P05177 whole entry): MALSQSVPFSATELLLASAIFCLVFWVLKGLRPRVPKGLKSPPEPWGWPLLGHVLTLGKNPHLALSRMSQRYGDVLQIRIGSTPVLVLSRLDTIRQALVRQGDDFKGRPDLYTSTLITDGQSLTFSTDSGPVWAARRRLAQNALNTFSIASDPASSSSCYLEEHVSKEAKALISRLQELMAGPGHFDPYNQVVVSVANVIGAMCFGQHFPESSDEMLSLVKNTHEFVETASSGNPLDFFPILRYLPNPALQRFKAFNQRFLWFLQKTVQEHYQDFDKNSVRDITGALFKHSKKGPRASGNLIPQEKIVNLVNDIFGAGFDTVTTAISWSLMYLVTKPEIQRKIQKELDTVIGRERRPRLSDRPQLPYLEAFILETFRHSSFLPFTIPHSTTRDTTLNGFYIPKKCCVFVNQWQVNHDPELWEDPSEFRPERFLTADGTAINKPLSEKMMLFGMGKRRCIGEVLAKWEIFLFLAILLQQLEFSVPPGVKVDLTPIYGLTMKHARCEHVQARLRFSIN

Cytochrome P450 3A5 = Cytochrome P450 3A5 (Homo sapiens, UniProt P20815); assay: Inhibition of human recombinant CYP3A5 assessed as metabolism of 7-benzyloxy-4-trifluoromethylcoumarin to HFC after 30 mins by fluorescence assay; assay type: ADME
Chain of Cytochrome P450 3A5 (P20815 whole entry): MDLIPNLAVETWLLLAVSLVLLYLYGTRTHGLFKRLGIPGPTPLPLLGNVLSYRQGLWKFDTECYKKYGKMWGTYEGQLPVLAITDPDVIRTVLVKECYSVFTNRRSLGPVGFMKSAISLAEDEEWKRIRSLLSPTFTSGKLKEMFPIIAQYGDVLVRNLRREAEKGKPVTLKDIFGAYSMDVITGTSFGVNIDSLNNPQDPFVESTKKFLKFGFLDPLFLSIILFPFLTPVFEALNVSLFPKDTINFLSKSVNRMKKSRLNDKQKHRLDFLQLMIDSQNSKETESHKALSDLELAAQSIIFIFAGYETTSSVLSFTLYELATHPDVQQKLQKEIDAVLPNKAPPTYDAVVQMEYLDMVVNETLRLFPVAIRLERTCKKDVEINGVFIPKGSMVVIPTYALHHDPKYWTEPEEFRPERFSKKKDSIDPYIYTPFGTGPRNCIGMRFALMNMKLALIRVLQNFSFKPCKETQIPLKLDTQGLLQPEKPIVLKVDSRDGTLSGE

Cytochrome P450 3A4 = Cytochrome P450 3A4 (Homo sapiens, UniProt P08684); assay: Inhibition of human recombinant CYP3A4 assessed as metabolism of 7-benzyloxy-4-trifluoromethylcoumarin to HFC after 30 mins by fluorescence assay; assay type: ADME
Chain of Cytochrome P450 3A4 (P08684 whole entry): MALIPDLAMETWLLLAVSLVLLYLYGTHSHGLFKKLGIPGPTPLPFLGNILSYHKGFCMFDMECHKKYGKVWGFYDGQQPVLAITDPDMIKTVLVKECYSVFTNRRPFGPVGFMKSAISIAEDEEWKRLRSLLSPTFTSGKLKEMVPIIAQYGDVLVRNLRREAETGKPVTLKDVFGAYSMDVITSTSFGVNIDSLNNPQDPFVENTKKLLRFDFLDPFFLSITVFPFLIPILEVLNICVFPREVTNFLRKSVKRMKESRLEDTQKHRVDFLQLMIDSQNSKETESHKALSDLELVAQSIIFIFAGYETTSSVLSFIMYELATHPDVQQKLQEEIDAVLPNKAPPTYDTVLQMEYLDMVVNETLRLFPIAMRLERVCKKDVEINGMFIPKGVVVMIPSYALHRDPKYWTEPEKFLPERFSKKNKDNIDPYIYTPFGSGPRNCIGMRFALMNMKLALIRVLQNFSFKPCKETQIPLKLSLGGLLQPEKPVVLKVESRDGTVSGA

Cytochrome P450 2D6 = Cytochrome P450 2D6 (Homo sapiens, UniProt P10635); assay: Inhibition of human recombinant CYP2D6 after 30 mins by fluorescence assay; assay type: ADME
Chain of Cytochrome P450 2D6 (P10635 whole entry): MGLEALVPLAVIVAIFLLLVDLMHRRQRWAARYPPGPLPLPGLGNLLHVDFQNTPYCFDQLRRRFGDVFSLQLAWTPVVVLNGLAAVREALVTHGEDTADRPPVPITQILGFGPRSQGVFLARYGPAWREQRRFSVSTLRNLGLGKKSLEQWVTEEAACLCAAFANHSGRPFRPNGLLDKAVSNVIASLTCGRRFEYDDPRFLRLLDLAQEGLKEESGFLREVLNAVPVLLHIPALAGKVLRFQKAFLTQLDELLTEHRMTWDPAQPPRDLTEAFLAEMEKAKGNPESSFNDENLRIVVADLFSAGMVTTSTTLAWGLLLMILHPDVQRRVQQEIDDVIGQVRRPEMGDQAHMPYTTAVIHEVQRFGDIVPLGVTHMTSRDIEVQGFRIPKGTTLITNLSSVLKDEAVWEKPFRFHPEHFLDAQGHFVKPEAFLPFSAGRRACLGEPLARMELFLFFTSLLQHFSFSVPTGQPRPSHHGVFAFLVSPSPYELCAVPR

Cytochrome P450 2A6 = biological target: T2, Cytochrome P450 2A6 (Homo sapiens, UniProt P11509); assay: Inhibition of human recombinant CYP2A6 assessed as metabolism of coumarin to 7-hydroxycoumarin after 30 mins by fluorescence assay; assay type: ADME
T2 sequence (P11509 whole entry): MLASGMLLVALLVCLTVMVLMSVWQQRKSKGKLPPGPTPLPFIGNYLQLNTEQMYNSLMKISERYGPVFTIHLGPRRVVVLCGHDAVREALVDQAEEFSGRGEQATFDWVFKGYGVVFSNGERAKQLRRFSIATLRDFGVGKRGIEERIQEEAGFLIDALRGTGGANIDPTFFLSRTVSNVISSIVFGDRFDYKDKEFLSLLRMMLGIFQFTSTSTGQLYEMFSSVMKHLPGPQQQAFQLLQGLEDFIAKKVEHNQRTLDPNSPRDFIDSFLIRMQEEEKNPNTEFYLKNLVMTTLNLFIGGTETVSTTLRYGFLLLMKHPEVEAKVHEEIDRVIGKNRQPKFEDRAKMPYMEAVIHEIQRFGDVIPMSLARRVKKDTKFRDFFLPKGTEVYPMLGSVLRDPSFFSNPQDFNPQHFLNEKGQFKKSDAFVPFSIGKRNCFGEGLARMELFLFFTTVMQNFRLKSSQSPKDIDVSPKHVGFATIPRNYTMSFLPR

[1] = biological target: T3, Estrogen receptor (Homo sapiens) (UniProt P03372); assay: Antiestrogenic effect at estrogen receptor in human MCF7 cells assessed as inhibition of E2-induced progesterone receptor mRNA expression at 1000 nM after 24 hrs by real time quantitative PCR; assay type: cell-based; parameters: scale not given: the % may be the effect or the level left
T3 sequence (whole entry): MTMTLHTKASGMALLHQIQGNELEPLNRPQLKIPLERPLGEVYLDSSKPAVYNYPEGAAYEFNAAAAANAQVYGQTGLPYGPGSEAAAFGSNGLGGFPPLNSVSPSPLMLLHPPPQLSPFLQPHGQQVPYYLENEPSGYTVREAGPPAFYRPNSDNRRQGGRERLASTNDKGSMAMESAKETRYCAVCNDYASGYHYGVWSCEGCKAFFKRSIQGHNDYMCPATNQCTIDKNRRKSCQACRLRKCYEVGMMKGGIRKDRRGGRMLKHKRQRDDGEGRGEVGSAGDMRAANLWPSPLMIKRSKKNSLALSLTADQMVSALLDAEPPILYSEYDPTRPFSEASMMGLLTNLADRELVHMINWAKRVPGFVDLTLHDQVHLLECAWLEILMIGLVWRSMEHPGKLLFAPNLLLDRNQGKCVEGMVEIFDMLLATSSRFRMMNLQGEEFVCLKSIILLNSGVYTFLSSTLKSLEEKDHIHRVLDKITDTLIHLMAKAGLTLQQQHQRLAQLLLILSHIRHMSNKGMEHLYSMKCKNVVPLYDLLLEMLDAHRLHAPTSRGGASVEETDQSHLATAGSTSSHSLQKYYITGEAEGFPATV
Summary of the method: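 MCF-7 cells (10⁵/well) grown in MEM + 10% FBS at 37 °C, 5% CO₂, then preconditioned 72 h in charcoal-stripped FBS. Treated 24 h with 1 μM compound or vehicle (0.1% methanol) plus 10 nM E2 in MEM/10% charcoal-stripped FBS. PGR mRNA extracted after genomic DNA removal and quantified by qPCR (40 cycles, Ct). Reported as % of E2-alone expression (100%); 1 μM endoxifen as positive control.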

Aromatase = biological target: T4, Aromatase (Homo sapiens, UniProt P11511); assay: Inhibition of human recombinant aromatase using 7-methoxy-trifluoromethylcoumarin as substrate assessed as formation of fluorescent metabolite after 30 mins by fluorescence assay
T4 sequence (P11511 whole entry): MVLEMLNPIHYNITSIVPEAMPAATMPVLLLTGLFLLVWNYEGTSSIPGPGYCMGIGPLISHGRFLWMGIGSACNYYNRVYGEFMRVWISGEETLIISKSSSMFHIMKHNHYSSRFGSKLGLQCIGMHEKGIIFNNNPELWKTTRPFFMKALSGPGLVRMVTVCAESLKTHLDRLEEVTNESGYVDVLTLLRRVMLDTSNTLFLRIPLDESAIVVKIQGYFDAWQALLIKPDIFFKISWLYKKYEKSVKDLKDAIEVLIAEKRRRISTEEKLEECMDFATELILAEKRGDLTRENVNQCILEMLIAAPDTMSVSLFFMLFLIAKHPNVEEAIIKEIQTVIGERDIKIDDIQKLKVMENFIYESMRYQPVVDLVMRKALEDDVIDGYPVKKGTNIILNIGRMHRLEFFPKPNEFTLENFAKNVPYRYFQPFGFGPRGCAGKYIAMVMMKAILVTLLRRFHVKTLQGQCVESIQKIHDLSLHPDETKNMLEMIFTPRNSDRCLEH
Summary of the method: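 Recombinant human CYP19 with MFC substrate, converted to fluorescent HFC, in 0.1 M potassium phosphate pH 7.4. NADPH-regenerating mix (NADP⁺, MgCl₂, glucose-6-phosphate, G6PDH); compound prewarmed 10 min at 37 °C, then 30 min reaction stopped with Tris base in acetonitrile. Activity as % of vehicle control; IC50 from one-site competition fit; Ki from Lineweaver–Burk data by nonlinear regression.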

Estrogen receptor = biological target: T5, Estrogen receptor (Homo sapiens, UniProt P03372); assay: Displacement of fluorescein-labeled ES2 from human recombinant ERalpha receptor after 2 hrs by fluorescence polarization assay; summary of the method: as §1
T5 sequence (P03372 whole entry): T3 sequence (whole entry)

Chain of Estrogen receptor beta (Q92731 whole entry): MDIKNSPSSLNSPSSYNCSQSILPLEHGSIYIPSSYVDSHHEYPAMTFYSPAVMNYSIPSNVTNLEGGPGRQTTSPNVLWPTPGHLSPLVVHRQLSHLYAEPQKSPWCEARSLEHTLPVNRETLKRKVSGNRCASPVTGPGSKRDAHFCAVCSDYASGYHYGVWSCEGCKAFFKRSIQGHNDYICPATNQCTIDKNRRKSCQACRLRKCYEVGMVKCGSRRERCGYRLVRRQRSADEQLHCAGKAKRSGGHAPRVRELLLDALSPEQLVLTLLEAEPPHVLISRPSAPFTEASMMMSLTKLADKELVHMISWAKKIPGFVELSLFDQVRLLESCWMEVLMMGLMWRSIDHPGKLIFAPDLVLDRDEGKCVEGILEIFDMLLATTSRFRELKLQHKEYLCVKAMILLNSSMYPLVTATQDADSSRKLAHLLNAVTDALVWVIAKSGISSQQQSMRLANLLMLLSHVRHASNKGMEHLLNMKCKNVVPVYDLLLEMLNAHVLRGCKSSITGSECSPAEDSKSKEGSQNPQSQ

CC/C(=C(/c1ccc(O)cc1)c1ccc(OCCN)cc1)c1ccc(O)cc1 (mixture of isomers)
EC50 (Estrogen receptor beta): 9.5 nM | IC50 (Cytochrome P450 1A2): 207 nM | Ki (Cytochrome P450 1A2): 56 nM | IC50 (Cytochrome P450 3A5): 556 nM | Ki (Cytochrome P450 3A5): 855 nM | IC50 (Cytochrome P450 3A4): 1880 nM | Ki (Cytochrome P450 3A4): 1640 nM | IC50 (Cytochrome P450 2D6): 3600 nM | Ki (Cytochrome P450 2D6; read-out: Ki): 423 nM | Ki (Cytochrome P450 2A6): 710 nM | Activity [1]: 14% | IC50 (Aromatase): 45 nM | EC50 (Estrogen receptor): 15 nM
